Measured values from ChEMBL document CHEMBL4765399, “Design, synthesis, and biological evaluation of 5-((8-methoxy-2-methylquinolin-4-yl)amino)-1H-indole-2-carbohydrazide derivatives as novel Nur77 modulators” (Eur J Med Chem, 2020).
Calls of active or inactive are those of the source. The calls are words filed in the database; no cut-off is given here.

Experiments:
HepG2 [1] = test: Antitumor activity against human HepG2 cells xenografted in BALB/c mouse assessed as induction of autophagy by measuring increase in Beclin1 level in tumor tissue at 10 to 20 mg/kg/day, ip administered for 15 days by immunohistochemical analysis; type: functional, organism-based; conditions: dose 10-20 mg/kg/day, time 15.0 day
Outline: (§1)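 HepG2 cells (5×10^6) injected subcutaneously into flanks of 4-week-old male Balb/c nude mice. At about 100 mm³, 15 mice were randomized to vehicle, 10 or 20 mg/kg i.p. once daily for 15 days. Tumors were then excised for immunostaining of paraffin sections (5 μm) or for western blot.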

[2] = Toxicity in BALB/c mouse xenografted with human HepG2 cells assessed as effect on body weight at 10 to 20 mg/kg/day, ip administered for 15 days; type: organism-based; conditions: in vivo, 360 h, dose 10-20 mg/kg/day, time 15 day
Outline: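 Male Balb/c mice, 4 weeks old, injected subcutaneously in the flank with 5×10^6 HepG2 cells. At about 100 mm³, 15 mice randomized into vehicle, 10 and 20 mg/kg groups. Dosed i.p. once daily for 15 days. Tumour size and body weight measured daily; mice euthanized at the end.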

HepG2 [3] = test: Induction of apoptosis in human HepG2 cells transfected with shRNA assessed as live cells at 2 uM incubated for 12 hrs by Annexin V-FITC/PI staining based flow cytometry (reference value: 92.6%); type: functional
HepG2 [4] = test: Antitumor activity against human HepG2 cells xenografted in BALB/c mouse assessed as induction of autophagy by measuring increase in LC3-II level in tumor tissue at 10 to 20 mg/kg/day, ip administered for 15 days by western blot analysis; type: functional, organism-based; conditions: dose 10-20 mg/kg/day, time 15.0 day; outline: as §1
HepG2 [5] = test: Inhibition of colony formation in human HepG2 cells at 2 uM incubated for 24 hrs measured after cell culturing for 15 days in normal medium by crystal violet staining based assay; type: functional; conditions: time 16.0 day
Outline: (§2)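 500 HepG2, QGY-7703 or SMMC-7721 cells per well allowed to attach 24 h, exposed to DMSO or 2.0 µM for 24 h, then grown 15 days in plain medium. Colonies fixed 30 min in 4% paraformaldehyde, stained 15 min with 0.1% crystal violet, photographed and counted.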

HepG2 [6] = test: Induction of apoptosis in human HepG2 cells assessed as late apoptotic cells at 1 uM incubated for 12 hrs by Annexin V-FITC/PI staining based flow cytometry (reference value: 1.1%); type: functional
HepG2 [7] = test: Antitumor activity against human HepG2 cells xenografted in BALB/c mouse assessed as tumor growth inhibition at 10 mg/kg/day, ip administered for 15 days; type: functional; conditions: 360 h, time 15 day
Outline: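 Subcutaneous flank xenograft of 5×10^6 HepG2 cells in 4-week-old male Balb/c nude mice. At about 100 mm³, 15 mice were randomized into three groups: vehicle, 10 or 20 mg/kg i.p. daily for 15 days. Tumor size was measured every day, and tumors were excised and weighed at the end.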

HepG2 [8] = test: Disruption of mitochondrial membrane potential in human HepG2 cells assessed as red fluorescence intensity at 2 uM incubated for 12 hrs by JC-1 staining based flow cytometry (reference value: 23598 units); type: functional
HepG2 [9] = test: Induction of endoplasmic reticulum stress in human HepG2 cells assessed as increase in CHOP protein expression incubated for 12 hrs by Western blot analysis; type: functional, cell-based; conditions: dose 0.5-2 µM
Outline: (§3)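 HepG2, QGY-7703 and SMMC-7721 treated with graded concentrations for 12 h. Lysed in RIPA with inhibitors; 40-80 µg protein separated by SDS-PAGE, blotted to nitrocellulose, blocked 1 h in 5% milk, primary antibodies overnight (LC3, Beclin1, Bip, CHOP, TRB3), HRP secondaries, chemiluminescence.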

QGY-7703 [10] = test: Inhibition of colony formation in human QGY-7703 cells at 2 uM incubated for 24 hrs measured after cell culturing for 15 days in normal medium by crystal violet staining based assay; type: functional; conditions: time 16.0 day; outline: as §2
QGY-7703 [11] = test: Induction of autophagy in human QGY-7703 cells assessed as increase in Beclin 1 expression measured after 12 hrs by Western blot analysis; type: functional, cell-based; conditions: dose 0.5-2 µM; outline: as §3
[12] = biological target: Nuclear receptor subfamily 4immunitygroup A member 1 (Homo sapiens, UniProt P22736); test: Modulation of Nur77 in human HepG2 cells assessed as induction of Nur77 translocation into cytoplasm from nucleus by measuring increase in protein expression in cytoplasm at 2 uM by western blot analysis; type: subcellular; conditions: filed as modulator, time 1-8 hrs, TDE = time-dependent effect
Outline: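 HepG2 given 2.0 µM for set times; cells swollen 10 min on ice in HEPES/NaCl/EDTA/CaCl2/MgCl2 buffer, 0.1% NP40 added, spun 15000 rpm 3 min at 4 °C giving cytoplasmic supernatant; pellet extracted in RIPA. Fractions blotted for Nur77, with PARP (nuclear) and tubulin (cytoplasmic) as loading controls.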

HepG2 [13] = test: Induction of apoptosis in human HepG2 cells assessed as cleaved caspase-3 expression at 2 uM pretreated with ER stress inhibitor, 4-PBA for 2 hrs followed by incubation with compound for 12 hrs by Western blot analysis; type: functional, cell-based
Outline: (§4)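 HepG2 cells grown to confluence were pretreated 2 h with 2 mM 3-MA (autophagy inhibitor) or 2 mM 4-PBA (ER stress inhibitor), then exposed to compound for 12 h. Proteins (40–80 µg, RIPA lysate) were resolved by SDS-PAGE and blotted for PARP, cleaved caspase-3/-9, Bcl-2 and Bax, with chemiluminescent detection.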

HepG2 [14] = test: Induction of apoptosis in human HepG2 cells assessed as increase in cleaved PARP level at 0.5 to 2 uM incubated for 12 hrs by Western blot analysis; type: functional, cell-based; conditions: dose 0.5-2 µM
Outline: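 HepG2 cells exposed 12 h to graded concentrations. RIPA lysates with protease/phosphatase inhibitors, 40–80 µg protein by SDS-PAGE onto nitrocellulose, probed for PARP cleavage, chemiluminescent detection.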

HepG2 [15] = test: Induction of apoptosis in human HepG2 cells assessed as cleaved PARP expression at 2 uM pretreated with autophagy inhibitor, 3-methyladenine for 2 hrs followed by incubation with compound for 12 hrs by Western blot analysis; type: functional, cell-based; outline: as §4
HepG2 [16] = test: Induction of endoplasmic reticulum stress in human HepG2 cells assessed as increase in PDI protein expression at 2 uM incubated for 6 hrs by confocal microsocopic analysis; type: functional, cell-based
Outline: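 HepG2, or HepG2 plus shNur77 HepG2, treated with 2.0 µM for 6 h, fixed in 4% paraformaldehyde 20 min, permeabilised 0.1% Triton X-100, blocked in 5% BSA, stained with PDI antibody and imaged by confocal fluorescence microscopy.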

HepG2 [17] = test: Antitumor activity against human HepG2 cells xenografted in BALB/c mouse assessed as induction of ER stress by measuring increase in CHOP level in tumor tissue at 10 to 20 mg/kg/day, ip administered for 15 days by western blot analysis; type: functional, organism-based; conditions: dose 10-20 mg/kg/day, time 15.0 day; outline: as §1
QGY-7703 [18] = test: Induction of autophagy in human QGY-7703 cells assessed as increase in LC3-II expression measured after 12 hrs by Western blot analysis; type: functional, cell-based; conditions: dose 0.5-2 µM; outline: as §3
HepG2 [19] = test: Induction of autophagy in human HepG2 cells assessed as increase in Beclin 1 expression measured after 12 hrs by Western blot analysis; type: functional, cell-based; conditions: dose 0.5-2 µM; outline: as §3
SMMC-7721 = test: Inhibition of colony formation in human SMMC-7721 cells at 2 uM incubated for 24 hrs measured after cell culturing for 15 days in normal medium by crystal violet staining based assay; type: functional; conditions: time 16.0 day; outline: as §2

Sequence of Nuclear receptor subfamily 4immunitygroup A member 1 (P22736 whole entry): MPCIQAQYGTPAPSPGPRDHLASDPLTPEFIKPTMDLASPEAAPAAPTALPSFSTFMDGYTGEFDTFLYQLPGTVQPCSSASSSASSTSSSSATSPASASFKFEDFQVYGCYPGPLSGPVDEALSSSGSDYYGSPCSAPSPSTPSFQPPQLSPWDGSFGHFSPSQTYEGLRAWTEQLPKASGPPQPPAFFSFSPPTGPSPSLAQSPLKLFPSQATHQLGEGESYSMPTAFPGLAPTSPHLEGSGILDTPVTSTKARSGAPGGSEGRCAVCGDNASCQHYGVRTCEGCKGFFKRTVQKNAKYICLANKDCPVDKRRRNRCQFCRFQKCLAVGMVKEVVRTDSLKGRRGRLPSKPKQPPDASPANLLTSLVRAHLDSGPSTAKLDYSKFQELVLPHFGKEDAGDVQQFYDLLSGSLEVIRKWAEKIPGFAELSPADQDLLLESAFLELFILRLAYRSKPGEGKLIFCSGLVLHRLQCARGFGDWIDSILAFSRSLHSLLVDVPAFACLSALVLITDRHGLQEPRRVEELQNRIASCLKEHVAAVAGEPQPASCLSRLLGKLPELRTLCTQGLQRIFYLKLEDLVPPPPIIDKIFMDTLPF

In the case of COc1cccc2c(Nc3ccc4[nH]c(C(=O)N/N=C/c5ccc(SC)cc5)cc4c3)cc(C)nc12, the Activity (HepG2 [1]) was “Active”, the Activity [2] was “Non-Toxic” and the Activity (HepG2 [3]) was 59.8%. For the same compound, the Activity (HepG2 [4]) was “Active”, the inhibition (HepG2 [5]) was “Active” and the Activity (HepG2 [6]) was 16.1%. The inhibition in vivo at 10 mg/kg/day (HepG2 [7]) was 36.7%, the Activity (HepG2 [8]) was 10298 U and the Activity (HepG2 [9]) was “Dose-dependent effect”. The inhibition (QGY-7703 [10]) was “Active”, the Activity (QGY-7703 [11]) was “Dose-dependent effect” and the Activity [12] was “Tde”. The Activity (HepG2 [13]) was “inactive”, the Activity (HepG2 [14]) was “Dose-dependent effect” and the Activity (HepG2 [15]) was “inactive”. The Activity (HepG2 [16]) was “Active”, the Activity (HepG2 [17]) was “Active” and the Activity (QGY-7703 [18]) was “Dose-dependent effect”. The Activity (HepG2 [19]) was “Dose-dependent effect” and the inhibition (SMMC-7721) was “Active”.
